Compound activity from PubChem.
Apaf-1 inh = inhibitors of human Apaf-1 apoptosome; O14727; reconstituted apoptosome caspase-3 activity, DEVD-Rh110 fluorescence; inhibition, % at 20 µM; hit rate 0.71% among 330,000; active = inhibition of at least 40% at 20 µM;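 note: plate controls were DMSO wells for no effect and DEVD-CHO caspase inhibitor wells for full effect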
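Material: reconstituted apoptosome with Apaf-1, cytochrome c, caspase-9, procaspase-3, dATP; medium: pH 7.5 Hepes buffer with CHAPS, BSA, DTT; also added: cytochrome c and DEVD-Rh110 substrate; timing: 30 min plus 50 min, RT; signal: Rh110 fluorescence intensity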
CTSL1 counter = cathepsin L1 inhibition, PFM18AAP counter-screen | recombinant F. hepatica cathepsin L1, Z-Leu-Arg-MCA fluorescence | inhibition, % at 5.96 µM | hit rate 0.49% among 300,000;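 active = inhibition above the mean of all tested compounds plus 3 SD, set per screening campaign, cut at about 17% in these data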;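 note: 0% = plate median of test compound wells and 100% = 1 µM Z-Phe-Ala-diazomethylketone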
TDP2 absorb = blocks human TDP2 phosphodiesterase activity; recombinant TDP2, T5PNP hydrolysis, p-nitrophenol absorbance 415 nm; inhibition, % at 12.8 µM; hit rate 0.34% among 370,000; AID 720702;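 active = inhibition above the mean of all tested compounds plus 3 SD, set per campaign, cut at about 25% in these data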;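 note: 0% = DMSO with enzyme and 100% = buffer with substrate but no TDP2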
Target sequence (O95551 whole entry, looked up): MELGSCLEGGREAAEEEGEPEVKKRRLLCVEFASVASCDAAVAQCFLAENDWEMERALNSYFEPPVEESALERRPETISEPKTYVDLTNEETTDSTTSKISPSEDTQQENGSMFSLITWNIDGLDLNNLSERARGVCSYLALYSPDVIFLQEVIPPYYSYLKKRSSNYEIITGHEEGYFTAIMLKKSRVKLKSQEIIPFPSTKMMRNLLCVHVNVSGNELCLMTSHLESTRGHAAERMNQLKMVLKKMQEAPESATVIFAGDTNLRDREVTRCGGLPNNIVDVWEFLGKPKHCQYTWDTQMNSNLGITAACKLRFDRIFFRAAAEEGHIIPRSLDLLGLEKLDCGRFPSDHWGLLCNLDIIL
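Evaluation: % inhibition relative to enzyme-containing and enzyme-free wells. Material: recombinant human TDP2. Benchmarks: enzyme-free and DMSO wells. Timing: enzyme reaction with compound for 2 h at 37 °C. Compound dosing: 12.8 µM only. Measured by: p-Nitrophenol epi absorbance. Reagent: T5PNP substrate at 5 mM, a TopII-DNA adduct mimic. Replication: single well per compound.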
GSTO1 counter = blocks human GSTO1 in RBBP9 counter-screen | P78417 | recombinant GSTO1, activity-based probe fluorescence polarization | inhibition, % at 5.96 µM | hit rate 1.1% among 300,000 | AID 1974;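 active = inhibition above the campaign mean inhibition plus 3 SD, cut at about 35% in these data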;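 note: 0% = GSTO1-1 with DMSO and 100% = wells lacking GSTO1-1 enzyme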
PAD4 FP inh = PAD4 (human) enzyme inhibition; Q9UM07; recombinant PAD4, RCA probe fluorescence polarization; inhibition, % at 6.36 µM; hit rate 0.41% among 330,000;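 active = percent inhibition above a cutoff equal to the mean of all tested compounds plus 3 SD, cut at about 15% in these data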;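 note: 0% = PAD4 with RCA probe and DMSO and 100% = probe without PAD4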
An asterisk follows results filed as active; nt = not tested or not shown. In the library only some 1.8% were active in any assay of this set; here they are far more common.

SMILES	Apaf-1 inh	CTSL1 counter	TDP2 absorb	GSTO1 counter	PAD4 FP inh
CN(C)C(CNC(=O)c1cc(Br)ccc1Cl)c1ccco1 (stereo not given)	15	22*	-1	5	0
COC(=O)[C@]12C[C@H](CC(=O)NCC3CCCCC3)C(=O)N(Cc3ccc(Cl)cc3Cl)C1=C[C@H](COCc1ccccc1)O[C@@H]2C	nt	nt	-3	nt	nt
CCn1c(=O)n(CC(=O)N2CCC(C)CC2)c(=O)c2ccccc21	nt	nt	5	nt	nt
C[C@H]1Cn2cnc(C(=O)N(C)Cc3ccccc3)c2C(=O)N1	nt	nt	6	nt	nt
COC(=O)[C@]12C[C@H](CC(=O)NCC3CCCCC3)C(=O)N(Cc3ccco3)C1=C[C@H](C(C)C)O[C@@H]2C1CC1	nt	nt	-3	nt	nt
CC(=O)n1cc(CO)c2ccccc21	-12	-4	5	7	0
COc1ccc(-n2c(COc3ccccc3)nnc2SCc2nc3ccccc3[nH]2)cc1	nt	nt	1	nt	nt
O=S(=O)(NCc1ccc(Cl)c(Cl)c1)c1cc(Cl)ccc1N1CC[C@@H](O)C1	nt	nt	-1	nt	nt
CCCN(CCC)S(=O)(=O)c1ccc(Cl)c([N+](=O)[O-])c1	17	-2	3	35*	-4
CN(C)c1ccc(C(=O)Nc2nnc(-c3ccc(Cl)cc3)o2)cc1	11	5	-8	36*	6
Cc1cc(C)n(CC(O)Cn2c(C)c(C)c3ccccc32)n1 (stereo not given)	10	19*	5	-23	-17
CCn1c(=O)cc(N2CCN(c3cccc(C(F)(F)F)c3)CC2)[nH]c1=O	nt	nt	-8	nt	nt
CCCCc1c(-c2ccccc2OC)ncn1Cc1ccccc1F	nt	nt	0	nt	nt
O=C(c1cccc(S(=O)(=O)N2CCN(c3ccc(F)cc3)CC2)c1)N1CCCCCCC1	42*	-30	-14	2	1
CC1=NN(C(C#N)c2ccccc2)C(c2ccccc2)C1 (stereo not given)	-6	18*	-2	6	-3
CCOC(=O)c1c(C2CC2)csc1NC(=O)COC(=O)CCS(=O)(=O)c1ccc(C)cc1	19	-46	-1	37*	0
CC(C)c1ccc(S(=O)(=O)/N=C2/C=CC(=O)c3ccccc32)cc1	72*	nt	nt	nt	nt
N#C/C(=C\c1ccncc1)C(=O)Nc1ccc(C(=O)O)cc1	-8	-7	-23	-5	-4
CC(C)[C@H](CO)Nc1nc(Nc2ccc(Cl)c(C(=O)O)c2)c2ncn(C(C)C)c2n1	44*	-7	-11	-4	-5
CCCN(CCC)S(=O)(=O)c1ccc(N2CCCC2=O)c([N+](=O)[O-])c1	1	0	7	-2	6
CC12COC3(C(=O)Nc4ccc(F)cc4)CC1CCC32C (stereo not given)	-2	1	-9	8	2
C/C=C\C=C/C(=O)Nc1cccc(C2=NOC3(C2)C[C@@H](C(N)=O)N(C(=O)[C@H]2CCC(=O)N2)C3)c1 (stereo not given in full)	-5	20*	nt	-3	-7
O=C(c1ccc(Cl)c(S(=O)(=O)N2CCCC2)c1)N1CCN(c2ccccc2)CC1	13	35*	-7	-6	6
Oc1ccc(/C=N/Nc2cc(N3CCOCC3)nc(N3CCOCC3)n2)cc1O	27	0	7	54*	-1
ONc1cccnc1-n1nc(C(F)(F)F)cc1C(F)(F)F	47*	3	nt	8	-15
SMILES	Apaf-1 inh	CTSL1 counter	TDP2 absorb	GSTO1 counter	PAD4 FP inh
CSc1ccc2c(c1)N(CCC1CCCCN1C)c1ccccc1S2 (stereo not given)	55*	1	-6	8	1
Cc1ccc(NC(=O)COn2nnc3ccc(S(=O)(=O)N(C)C)cc32)cc1F	5	4	-12	36*	2
CC(C)C[C@H](NC(=O)OC(C)(C)C)C(=O)N[C@@H](CO)[C@H](O)[C@@H]1C[C@@H]1C(=O)N(C)C	9	13	nt	4	2
O=c1oc2cc(O)ccc2s1	-9	-2	-3	53*	-3
CCN=c1scc(C)n1/N=C/c1ccc(O)c(O)c1O	3	1	-3	69*	3
CC(C)CC(NC(=O)C(COCc1ccccc1)NC(=O)OC(C)(C)C)C(=O)NN (stereo not given)	8	18*	-5	-8	4
COc1cccc(CN(C)C(=O)[C@@H](Cc2ccccc2)NC(=O)[C@H]2O[C@@H](n3ccc(=O)[nH]c3=O)[C@H](O)[C@@H]2O)c1	nt	nt	3	nt	nt
COc1ccc(C(=O)c2coc(-c3ccccc3C(=O)O)c2C(=O)O)cc1	-11	0	-6	3	-5
C#CCOCCOCCOCCNc1nc(N2CCN(C(=O)CCCCCCCCCCNC(=O)[C@H]([C@@H](C)CC)n3cc(CCCCCN)nn3)CC2)nc(N2CCN(C(=O)CCCCCCCCCCNC(=O)[C@@H]([C@H](C)O)n3cc(C)nn3)CC2)n1	50*	3	nt	12	-5
CC(C)Oc1cccc(-c2csc(N3CCC(C(N)=O)CC3)n2)c1	nt	nt	-13	nt	nt
O=C(c1cccc(Br)c1)N1CCC(Oc2cccnc2)CC1	nt	nt	0	nt	nt
